Assay [1] has as its system Ovis aries. Description: Increase in FSH level in anoestrus Ile-de-France ewe at 15 nmol, iv by radioimmunoassay. The format is functional, organism-based. An outline of the steps:
(§1)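 Intact acyclic anoestrous Ile-de-France ewes (3–5 y, 55–70 kg), jugular catheter placed the day before. Single iv bolus. Basal sampled every 10 min for 30 min, then every 10 min for 2 h, every 20 min for 4 h, then hourly. Plasma FSH measured by RIA with Tucker reagents (sensitivity 0.1 ng/mL), AUC computed; mean ± SEM, N = 4–6.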

Assay [2] has as its system Ovis aries. As to the kind of experiment: Increase in total plasma LH level in anoestrus Ile-de-France ewe at 1 to 15 nmol, iv by radioimmunoassay. The format is functional, organism-based. An outline of the steps: (§2)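 Intact acyclic anoestrous Ile-de-France ewes (3–5 y, 55–70 kg), jugular catheter placed the day before. Single iv bolus of 1–15 nmol/ewe. Basal LH taken every 10 min for 30 min, then every 10 min for 2 h, every 20 min for 4 h, then hourly. Plasma LH by RIA (1051-CY-LH standard, sensitivity 0.1 ng/mL). Peak, duration and AUC derived; mean ± SEM, N = 4–6.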

The test system of assay [3] is Ovis aries. As to the kind of experiment: Increase in time duration of increase of plasma LH level in anoestrus Ile-de-France ewe at 1 to 15 nmol, iv by radioimmunoassay. Format: functional, organism-based. An outline of the steps:
as §2

Assay [4] concerns Ovis aries. Description: Increase in peak plasma LH level in anoestrus Ile-de-France ewe at 5 nmol, iv by radioimmunoassay (reference value: 0.2 +/- 0.09 ng/ml). Format: functional. An outline of the steps: as §2
Assay [5] is filed under the species Homo sapiens. Description: Selectivity index, ratio of EC50 for human NPFF1R to EC50 for human wild-type KISS1R.
The subject of assay [6] is Ovis aries. Description: Increase in FSH level in anoestrus Ile-de-France ewe at 1 nmol, iv by radioimmunoassay. The format is functional, organism-based. An outline of the steps:
as §1

Assay [7] has as its system Ovis aries. Description: Increase in total plasma LH level in anoestrus Ile-de-France ewe at 1 nmol, iv by radioimmunoassay. Format: functional. An outline of the steps:
as §2

Assay [8] deals with Ovis aries. Description: Increase in peak plasma LH level in anoestrus Ile-de-France ewe at 5 nmol, iv by radioimmunoassay relative to untreated control. Format: functional. An outline of the steps:
as §2

The target of assay [9] is KiSS-1 receptor (Homo sapiens, UniProt Q969F8). As to the kind of experiment: Agonist activity at human wild-type KISS1R expressed in HEK293 cells assessed as induction of intracellular Ca2+ mobilization after 30 mins by Fluo4 NW Ca2+ assay. Format: functional, cell-based. An outline of the steps: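 HEK293 stably expressing HA-tagged wild-type human KISS1R, plated 40 000 cells/well 48 h prior. Loaded with Fluo4 NW dye 30 min at 37 °C plus 30 min at rt. Basal read 5× at 7 s intervals, compound added (final 1 pM–1 μM), Ca2+ followed 7 min. Mean basal subtracted, AUC plotted against concentration, sigmoid fit gives EC50. Nontransfected HEK293 served as control.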

Assay [10] has as its system Ovis aries. Description: Increase in FSH level in anoestrus Ile-de-France ewe at 5 nmol, iv by radioimmunoassay. The format is functional, organism-based. An outline of the steps:
as §1

In assay [11] the test system is Ovis aries. As to the kind of experiment: Increase in time duration of increase of plasma LH level in anoestrus Ile-de-France ewe at 15 nmol, iv by radioimmunoassay. The format is functional. An outline of the steps: as §2
Assay [12] deals with Ovis aries. Description: Increase in peak plasma LH level in anoestrus Ile-de-France ewe at 15 nmol, iv by radioimmunoassay relative to untreated control. Format: functional. An outline of the steps:
as §2

The subject of assay [13] is Ovis aries. Description: Increase in peak plasma LH level in anoestrus Ile-de-France ewe at 1 nmol, iv by radioimmunoassay (reference value: 0.3 +/- 0.09 ng/ml). Format: functional. An outline of the steps:
as §2

The target in assay [14] is Neuropeptide FF receptor 1 (Homo sapiens, UniProt Q9GZQ6). As to the kind of experiment: Agonist activity at human NPFF1R expressed in CHO cells assessed as effect on forskolin-induced cAMP accumulation after 15 mins by luminescence based assay. Format: functional, cell-based. An outline of the steps: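 CHO cells stably expressing hNPFF1R (Gαi-coupled), transfected with GloSensor; seeded 30 000 cells/well 24 h before, PBS-washed twice, loaded with GloSensor cAMP reagent 2 h. Compound added, luminescence read 15 min, then 300 nM forskolin + 0.25 mM IBMX added and read a further 120 min. Signal AUC plotted against concentration, sigmoid fit for EC50.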

Assay [15] has as its system Ovis aries. Description: Increase in total plasma LH level in anoestrus Ile-de-France ewe at 15 nmol, iv by radioimmunoassay. Format: functional. An outline of the steps: as §2
Assay [16] concerns Ovis aries. Description: Increase in peak plasma LH level in anoestrus Ile-de-France ewe at 15 nmol, iv by radioimmunoassay (reference value: 0.3 +/- 0.15 ng/ml). Format: functional. An outline of the steps:
as §2

For assay [17], the system named is Ovis aries. As to the kind of experiment: Increase in maximal amplitude of plasma LH level in anoestrus Ile-de-France ewe at 1 to 15 nmol, iv by radioimmunoassay. Format: functional, organism-based. An outline of the steps:
as §2

Activity calls are given as the source filed them. The calls are words filed in the database; no cut-off is given here. *1 amine or outer side, *2 acyl side, *3 side chain or, on linkers, in order; H or OH if unused. Where a SMILES comes first, the peptide text is derived from it. Side-chain parts run from the residue outwards. [ ]: non-standard residue; d: D form. The star is where a group is joined. Glyψ(1,4-Tz)Leu = CC(C)C[C@@H](C(=O)[*:2])n1cc(CN[*:1])nn1; γGlu = O=C(O)[C@H](CCC(=O)[*:2])N[*:1]; Palmitoyl = CCCCCCCCCCCCCCCC(=O)*

Sequence of Neuropeptide FF receptor 1 (Q9GZQ6 whole entry): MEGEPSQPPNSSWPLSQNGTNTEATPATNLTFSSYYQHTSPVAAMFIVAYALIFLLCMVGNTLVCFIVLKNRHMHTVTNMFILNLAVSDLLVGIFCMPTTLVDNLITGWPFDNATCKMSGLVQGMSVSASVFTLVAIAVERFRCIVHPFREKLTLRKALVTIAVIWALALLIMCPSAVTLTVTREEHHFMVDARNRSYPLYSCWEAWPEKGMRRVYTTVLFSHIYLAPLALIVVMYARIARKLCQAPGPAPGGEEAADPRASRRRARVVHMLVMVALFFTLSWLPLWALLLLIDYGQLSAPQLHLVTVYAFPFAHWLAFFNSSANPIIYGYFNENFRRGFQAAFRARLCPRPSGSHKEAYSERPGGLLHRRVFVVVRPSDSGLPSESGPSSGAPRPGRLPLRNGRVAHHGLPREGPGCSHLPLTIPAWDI
Sequence of KiSS-1 receptor (Q969F8 whole entry): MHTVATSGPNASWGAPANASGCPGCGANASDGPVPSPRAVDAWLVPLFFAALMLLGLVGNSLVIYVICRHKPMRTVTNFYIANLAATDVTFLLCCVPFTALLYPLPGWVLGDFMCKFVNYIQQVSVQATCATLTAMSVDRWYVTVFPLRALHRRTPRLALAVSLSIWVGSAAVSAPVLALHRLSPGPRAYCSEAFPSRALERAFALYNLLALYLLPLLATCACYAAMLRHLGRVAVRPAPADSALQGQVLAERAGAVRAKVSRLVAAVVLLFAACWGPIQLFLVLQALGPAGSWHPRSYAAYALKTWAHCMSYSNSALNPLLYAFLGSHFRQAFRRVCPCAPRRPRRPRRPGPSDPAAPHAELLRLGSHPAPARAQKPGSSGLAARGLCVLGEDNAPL

Consider `CCCCCCCCCCCCCCCC(=O)N[C@@H](CCC(=O)NCCCC[C@H](NC(=O)[C@H](Cc1ccc(O)cc1)NC(C)=O)C(=O)N[C@@H](Cc1c[nH]c2ccccc12)C(=O)N[C@@H](CC(N)=O)C(=O)N[C@@H](CO)C(=O)N[C@@H](Cc1ccccc1)C(=O)NCc1cn([C@@H](CC(C)C)C(=O)N[C@@H](CCCNC(=N)N)C(=O)N[C@@H](Cc2ccc(O)cc2)C(N)=O)nn1)C(=O)O` (Ac-YK([γGlu-Palmitoyl])WNSF[Glyψ(1,4-Tz)Leu]RY-NH2), for which the result in assay [1] was Active. In addition, the Activity result in assay [2] is “Dose-dependent effect”; in assay [3] it was “Dose-dependent effect”; in assay [4], 5.3 ng/mL; in assay [7], 274 ng·min/mL; in [13], 1.1 ng/mL; in assay [15], 2400 ng·min/mL. Further, the values for the Activity in assay [16] and in [17] were 13.3 ng/mL and “Dose-dependent effect”, respectively. For the same compound, in assay [5], the Ratio EC50 is greater than 100. Also, the outcome in assay [6] and in assay [10] was inactive. Also, the “fold change (FC)” value in assay [8] stood at 25; in assay [12], 40. The EC50 was 1.6 nM in assay [9] and 222 nM in [14]. The compound further displayed a Time in assay [11] greater than 9 h.
